In article PMC5955861 (Oncogene, 2018):
Read-outs that look alike come from different tables or passages of the source. Each block holds one molecule with its values, some of them ahead of it.

Key:
[1] = system: MV-4-11B; assay: alamarBlue cell proliferation assay; format: cell-based, human; details: MV-4-11B cells
Outline: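 Cell lines from ATCC or DSMZ were cultured per supplier's instructions and STR-authenticated. MV-4-11B is a clone of MV-4-11 carrying heterozygous TP53 c.742C>T (p.R248W). Cells were exposed to test compound in 96-well format, and viability was read after incubation with alamarBlue.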

[2] = system: p-Ser2 POL-II in MV-4-11B cells; assay: p-Ser2 POL-II custom MSD assay; format: cell-based; details: 5 µM LDC000067, 2 h
Outline: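 MV-4-11B cells were treated for 2 h with single agents or their combination. Phospho-Ser2 RNA Pol II was quantified with a custom Meso Scale Discovery multi-array assay.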

[3] = system: THP-1 AML cells; assay: disseminated AML xenograft efficacy study; format: in vivo, CIEA-NOG mice; details: decitabine twice per week, 0.5 mg/kg i.p.

Structure (SMILES): Cc1sc2c(c1C)C(c1ccc(Cl)cc1)=N[C@@H](CC(=O)OC(C)(C)C)c1nnc(C)n1-2 [JQ1, reference compound]
- EC50 ([1]; read-out: anti-proliferative EC50, biologically equivalent concentrations): 200 nM

- EC50 [1]: 5000 nM
Structure (SMILES): COc1ccccc1-c1cc(Nc2cccc(CS(N)(=O)=O)c2)ncn1 [LDC000067, reference compound]
- p-Ser2 POL-II levels [2]: ~ 64 % of control

Structure (SMILES): Nc1ncn([C@H]2C[C@H](O)[C@@H](CO)O2)c(=O)n1 [decitabine, reference compound]
- survival prolongation [3]: 26 days
